Experimental data from ChEMBL document CHEMBL5154719, “Probing Embryonic Development Enables the Discovery of Unique Small-Molecule Bone Morphogenetic Protein Potentiators” (J Med Chem, 2022).
Calls of active or inactive are those of the source. The rule behind the calls is not given here.

Columns and labels:
Embryonic stem cell [1] = experiment: Induction of cardiac differentiation in mouse ESC transfected with Myh6-GFP treated for 48 hrs and measured after 3 to 6 days by imaging analysis; type: functional, cell-based; conditions: time 3-6 day
Outline: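 mESC-Myh6-GFP seeded on 0.1% gelatine at 500 cells/well in LIF-free medium to differentiate spontaneously (day 0). Inhibitors given dose-dependently for 48 h over the stated day windows. Medium later changed to complete LIF-free medium. On day 11, cells PFA-fixed and DAPI-stained. GFP+ cardiomyocytes quantified by high-content imaging, normalized to DMSO; mean ± SEM.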

[2] = Inhibition of DMH-1 induced cardiogenesis in mouse ESC transfected with Myh6-GFP; type: functional, cell-based; conditions: embryonic stem cell
Outline: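 mESC-Myh6-GFP, 500 cells/well on gelatine, LIF-free medium from day 0. On day 3, compounds added (triplicates for IC50) with DMH-1 at 0.5 μM final, 0.2% DMSO, 6% FBS; 24 h. Medium then changed, refreshed days 7 and 9. Day 11: PFA fixation, DAPI stain, automated imaging of GFP intensity and cell count, normalized to DMH-1. Cell count below 70% of DMH-1 flagged as cytotoxic.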

C2C12 [3] = experiment: Induction of BMP-dependent osteogenesis in mouse C2C12 cells incubated for 72 hrs; type: functional, cell-based
Outline: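 C2C12 myoblasts, 2000 cells/well in DMEM with 6% heat-inactivated FBS, grown 16 h; compounds added in triplicate, then BMP-4 at 7.5 ng/mL; 72 h. ALP activity read by luminescence after lysis with CDP-Star substrate, 1 h at room temperature in the dark. Activity with 7.5 ng/mL BMP-4 in DMSO set to 100%. EC50 by curve fitting.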

[4] = biological target: Glycogen synthase kinase-3 beta (Homo sapiens, UniProt P49841); experiment: Inhibition of GSK3beta (unknown origin)
Chain of Glycogen synthase kinase-3 beta (P49841 whole entry): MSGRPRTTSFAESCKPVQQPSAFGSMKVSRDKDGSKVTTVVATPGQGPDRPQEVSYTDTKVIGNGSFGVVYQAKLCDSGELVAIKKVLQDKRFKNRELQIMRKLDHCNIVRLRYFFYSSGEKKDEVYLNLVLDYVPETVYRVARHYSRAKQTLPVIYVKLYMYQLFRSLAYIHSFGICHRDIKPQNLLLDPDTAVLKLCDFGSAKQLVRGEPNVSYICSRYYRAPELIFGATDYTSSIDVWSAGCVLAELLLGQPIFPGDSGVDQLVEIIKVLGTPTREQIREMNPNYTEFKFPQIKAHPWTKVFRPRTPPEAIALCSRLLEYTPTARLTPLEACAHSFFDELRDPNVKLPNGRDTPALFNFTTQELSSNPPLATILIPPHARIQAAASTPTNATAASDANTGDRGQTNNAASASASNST

[5] = Induction of alkaline phosphatase activation in mouse C2C12 cells assessed as fold increase incubated in presence of 50 ng/ml BMP4 at 1 uM relative to BMP4 alone; type: functional
Embryonic stem cell [6] = experiment: Induction of cardiac differentiation in mouse ESC transfected with Myh6-GFP treated for 48 hrs and measured after 4 to 6 days by imaging analysis; type: functional, cell-based; conditions: time 4-6 day
SAOS-2 = experiment: Induction of osteoblastic mineralization in human SAOS-2 cells at 25 nM followed by BMP-4 addition measured after 11 days of osteogenic differentiation; type: functional, cell-based; conditions: time 11.0 day
Outline: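 SaOS-2 cells, 8×10³ cells/well, in osteogenic medium (10 mM β-glycerophosphate, 0.2 mM ascorbic acid, 10 nM dexamethasone) with 2 ng/mL BMP-4 or BMP-2 for 11 days. Medium and compound changed every 3 days; ascorbate refreshed daily; DMSO 0.01% vehicle. Mineralization by von Kossa staining; stained area quantified from at least four images per condition at 100× magnification.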

C2C12 [7] = experiment: Potentiation of BMP receptor in BMP-4 stimulated mouse C2C12 cells assessed as decrease in cytoplasmic Smad2 level preincubated for 24 hrs followed by BMP-4 stimulation and measured after 30 mins in presence of […]/BMP by Western blot analysis; type: cell-based; conditions: filed as activator, time 24.5 hrs
Outline: (§1)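 C2C12 cells exposed to compound with TGFβ-2 (10 ng/mL) for 24 h; for nuclear readout, a further 30 min BMP-4 at 2 ng/mL. Cytoplasmic and nuclear fractions isolated in HEPES buffers, pH 7.5, with phosphatase and protease inhibitors. Smads detected by Western blot, luminescence normalized to total protein per lane (trichloroethanol stain), then to DMSO.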

C2C12 [8] = experiment: […] of osteoblastogenesis in mouse C2C12 cells assessed as upregulation of Alp gene expression in presence of BMP4 at 1 uM measured after 72 hrs; type: functional, cell-based
Outline: (§2)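 C2C12 cells plated at 1 × 10⁵ cells/well and treated with compound (1 μM) plus BMP-4 (7.5 ng/mL) or DMSO for 72 h. RNA isolated and transcripts quantified by qRT-PCR using the ΔΔCp method. Mean of triplicates ± SD, normalized to DMSO.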

C2C12 [9] = experiment: […] of osteoblastogenesis in mouse C2C12 cells assessed as upregulation of Col1a1 gene expression in presence of BMP4 at 1 uM measured after 72 hrs; type: functional, cell-based; outline: as §2
C2C12 [10] = experiment: […] of osteoblastogenesis in mouse C2C12 cells assessed as upregulation of Runx2 gene expression in presence of BMP4 at 1 uM measured after 72 hrs; type: functional, cell-based; outline: as §2
C2C12 [11] = experiment: Potentiation of BMP receptor in mouse C2C12 cells assessed as increase in Id1 gene expression level incubated for 24 hrs by qRT-PCR analysis; conditions: filed as activator
C2C12 [12] = experiment: […] of osteoblastogenesis in mouse C2C12 cells assessed as upregulation of Ocn gene expression in presence of BMP4 at 1 uM measured after 72 hrs; type: functional, cell-based; outline: as §2
C2C12 [13] = experiment: […] of osteoblastogenesis in mouse C2C12 cells assessed as upregulation of Opn gene expression in presence of BMP4 at 1 uM measured after 72 hrs; type: functional, cell-based; outline: as §2
C2C12 [14] = experiment: Potentiation of BMP receptor in mouse C2C12 cells assessed as increase in Id2 gene expression level incubated for 24 hrs by qRT-PCR analysis; conditions: filed as activator
C2C12 [15] = experiment: Potentiation of BMP receptor in mouse C2C12 cells assessed as decrease in cytoplasmic Smad2 level incubated for 24 hrs in presence of […]/BMP by Western blot analysis; type: cell-based; conditions: filed as activator; outline: as §1
C2C12 [16] = experiment: […] of osteoblastogenesis in mouse C2C12 cells assessed as upregulation of Osx gene expression in presence of BMP4 at 1 uM measured after 72 hrs; type: functional, cell-based; outline: as §2

For c1cc(-c2cnn3cc(-c4ccc(OCCN5CCCCC5)cc4)cnc23)ccn1, the Activity (Embryonic stem cell [1]) was “Active”.
With Cc1cc(Nc2cc(Cl)nc(Oc3ccc([N+](=O)[O-])cc3)n2)n[nH]1 the IC50 [2] was 0.2 µM, the Activity (C2C12 [3]) was “Active” and the IC50 [4] was 0.002 µM. For the same molecule, the “fold change (FC)” value [5] was 2.
For NC(=O)c1ccc(-c2nc(-c3ccccn3)c(-c3ccc4c(c3)OCO4)[nH]2)cc1, the Activity (Embryonic stem cell [6]) was “Active”.
For O=c1c(-c2ccc(C(F)(F)F)cc2)c(-n2cncn2)oc2ccccc12, the IC50 [2] was 0.2 µM, the Activity (SAOS-2) was “Active” and the Activity (C2C12 [7]) was “Active”. For the same molecule, the Activity (C2C12 [3]) was “Active”, the Activity (C2C12 [8]) was “Active” and the Activity (C2C12 [9]) was “Active”. The Activity (C2C12 [10]) was “Active”, the Activity (C2C12 [11]) was “Active” and the Activity (C2C12 [12]) was “Active”. The Activity (C2C12 [13]) was “Active”, the Activity (C2C12 [14]) was “Active” and the Activity (C2C12 [15]) was “Active”. The Activity (C2C12 [16]) was “Active”.
